Screening results from PubChem.
MsrA inhibitor – bovine MsrA inhibition. AID 651718. purified bovine MsrA, absorbance read-out. 360,000 tested, 0.75% active. inhibition, % at 15.5 µM;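 also: 0% = vehicle wells with enzyme and 100% = reference inhibitor wells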
beta cell repl – induces beta-cell replication in MIN6 cells; AID 2380; MIN6 cells proliferation, ATPlite luminescence, 48 h; cells starved in 0.2% serum; 100% = growth in 10% serum; proliferation, % at 10 µM; 330,000 tested, 0.29% active;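 active = compounds whose signal lies at least 3.5 SD above the mean of all wells on their plate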;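 also: 0% = DMSO-treated cells in low-serum medium and 100% = 10% serum control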
bovine MsrA act – activators of bovine methionine sulfoxide reductase A. purified bovine MsrA, absorbance read-out. activation, % at 10.6 µM. 360,000 tested, 0.3% active. AID 602163; in the data active = activation above about 7.5%;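 also: 0% = vehicle and 100% = reference activator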
SKN-1 block – blocks SKN-1 activity in C. elegans. C. elegans VP596 Pgst-4::GFP/RFP ratio, acrylamide-induced, 24 h. inhibition, % at 21.8 µM. 360,000 tested, 0.49% active;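 active = interference check ratio from 0.5 to 1.5 plus GFP to RFP signal ratio inhibition reaching or exceeding a fixed threshold, cut at about 30% in these data, passing the limit was not always enough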
DAGLB inhibitor – diacylglycerol lipase beta (human) inhibition | AID 504411 | 340,000 tested, 0.059% active | HEK293T DAGLB membrane lysate, EnzChek fluorogenic substrate | Q8NCG7 | inhibition, % at 5.17 µM; in the data active = inhibition above about 34%;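 also: 0% = enzyme with vehicle and 100% = wells lacking enzyme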
Target sequence (Q8NCG7 whole entry, looked up): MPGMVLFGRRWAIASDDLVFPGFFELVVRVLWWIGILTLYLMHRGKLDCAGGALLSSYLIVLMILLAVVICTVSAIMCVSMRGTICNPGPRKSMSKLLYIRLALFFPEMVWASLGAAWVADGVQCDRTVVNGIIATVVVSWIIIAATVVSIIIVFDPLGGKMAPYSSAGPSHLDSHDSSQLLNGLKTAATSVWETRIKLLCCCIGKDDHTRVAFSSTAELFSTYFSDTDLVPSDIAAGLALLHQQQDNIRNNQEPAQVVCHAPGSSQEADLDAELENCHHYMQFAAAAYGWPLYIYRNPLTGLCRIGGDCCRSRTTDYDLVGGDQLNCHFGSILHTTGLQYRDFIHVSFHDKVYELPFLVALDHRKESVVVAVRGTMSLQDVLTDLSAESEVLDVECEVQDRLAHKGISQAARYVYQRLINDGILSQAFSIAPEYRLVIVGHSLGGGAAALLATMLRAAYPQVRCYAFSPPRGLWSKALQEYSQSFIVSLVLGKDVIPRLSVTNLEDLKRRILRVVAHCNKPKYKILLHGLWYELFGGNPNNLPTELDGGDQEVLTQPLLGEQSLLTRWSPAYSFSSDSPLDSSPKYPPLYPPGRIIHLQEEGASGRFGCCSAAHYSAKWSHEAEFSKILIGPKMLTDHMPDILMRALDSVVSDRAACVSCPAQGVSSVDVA
MT1-MMP act inh – inhibitors of human MT1-MMP activation | P50281 | 360,000 tested, 0.061% active | GFP/RFP ratio change, % at 20 µM | HT1080 RFP-PRO-GFP cells, GFP/RFP ratio fluorescence, overnight; percent of plate control window, DMSO zero;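 active = GFP/RFP ratio change of at least 30% with cell ATP level not reduced by more than half and red fluorescence within 50% of control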
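Test system: HT1080 cells expressing an RFP-PRO-GFP fluorescent reporter construct / Compound dosing: single-point 20 µM compound, 1% DMSO / Schedule: cells overnight before dosing, compound overnight, 37 °C, 5% CO2 / Evaluation: GFP/RFP fluorescence ratio / Control set: DMSO and RFP-L50D-GFP cell wells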
MsrA inh confirm – confirmation of bovine MsrA inhibitors; 2,300 tested, 41% active; AID 651822; shares compounds with MsrA inhibitor; purified bovine MsrA, absorbance read-out; inhibition, % at 15.5 µM;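 also: coupled to thioredoxin reductase with NADPH and selenocystamine and DMSO as substrate; 0% = vehicle only and 100% = full effect of reference inhibitor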
* marks the source's active call; other numbers are inactive results; / = no result given. Rows were chosen to be rich in hits. Some 1.8% of all compounds tested hit in one or more screens of this group. Rule as the data show it, unless noted: active = inhibition above about 4.5%; inactive = the rest.

SMILES | MsrA inhibitor | beta cell repl | bovine MsrA act | SKN-1 block | DAGLB inhibitor | MT1-MMP act inh | MsrA inh confirm
N#Cc1c(NCCCO)nc(-c2ccco2)c2c1CCCC2 | 9.5* | 0 | -15 | -12 | -3 | -3 | 7.6*
CN(C)c1ccc(/C=N/Nc2ccc(-n3ccnc3)nn2)cc1 | 6.0* | -1 | -7 | 8 | 2 | 3 | 3
N#C/C(=C(/O)c1ccco1)c1nc2ccccc2[nH]1 | 7.2* | -3 | -13 | 13 | -1 | -2 | 4.6*
Cc1cc(N/N=C/c2ccc(N(C)C)cc2)c2ccccc2n1 | 5.0* | -3 | -4 | 0 | -1 | -3 | 1
CCCCS(=O)(=O)N1CCCc2nc(CC)c(CC)cc21 | 0 | / | / | / | / | / | /
COc1ccc(NC(=O)CN(C)C(=O)/C=C/c2cn(-c3ccccc3)nc2-c2ccc(C)cc2)cc1 | 4.9* | -6 | -4 | -11 | -3 | -5 | 3
CCOc1ccccc1NC(=O)COC(=O)C1CCC(=O)N1 (stereo not drawn) | 0 | -3 | -1 | 10 | 0 | 0 | /
O=C(NCc1ccc(F)cc1)C(c1ccccc1)N(C(=O)c1csnn1)c1ccccc1 (stereo not drawn) | -1 | 3 | -6 | -4 | -2 | -2 | /
C[C@@H]1COc2cccc(NCCCN3CCOCC3)c2S(=O)(=O)N1 | 0 | / | / | / | / | / | /
O=C(NCC(c1ccco1)N1CCc2ccccc21)c1cccc([N+](=O)[O-])c1 (stereo not drawn) | 0 | -2 | 0 | 14 | 1 | -1 | /
CCOC(=O)C1CCN(C(=O)Cn2nc(C)n3cccc3c2=O)CC1 | 0 | -4 | -1 | 10 | -3 | 0 | /
CN1C2CCC1/C(=C\c1ccc(F)cc1)C(=O)/C2=C/c1ccc(F)cc1 | 0 | -6 | -6 | 18 | -4 | -17 | /
CCN(CC)c1ccc(/C=N/NC(=O)Cc2cccs2)c(O)c1 | 6.2* | / | -9 | 6 | 7 | -3 | 3
O=C(NCCN1CCCOC1=O)C(=O)NCCN1CCCOC1=O | 0 | -2 | -4 | 0 | 0 | -1 | /
Cc1ccc(-c2nn(-c3ccc(F)cc3)cc2C(=O)N2CCN(C3CCS(=O)(=O)C3)CC2)cc1 (stereo not drawn) | 0 | 5 | -4 | 6 | 0 | 0 | /
COc1ccc(Nc2nc(C)c(C(C)=O)s2)cc1 | 5.4* | / | -5 | 11 | / | 6 | 3
COc1ccc(/C=N/N=C(\N)c2nonc2N)cc1 | 5.3* | / | -1 | 10 | -4 | -2 | 3
O=C(Nc1ccccc1)N1CCc2scc[n+]2-c2ccccc21 | -1 | -5 | -6 | 8 | 3 | 3 | /
O=C(O)c1cc(-c2ccccc2)nc2nc(N3CCCCC3)sc12 | 5.8* | -4 | / | / | / | / | 2
CC1=NN(c2ccccc2)C(=O)C1/C=C1/NC(=S)NC1=O (stereo not drawn) | -1 | -1 | -5 | -14 | / | 5 | /
COc1cccc(N2[C@@H](CC(=O)O)c3cc(C(F)(F)F)ccc3S2(=O)=O)c1 | 0 | -6 | -2 | -2 | -1 | 1 | /
CC1CN(c2ncc(/C=N/NC(=O)c3ccccc3O)s2)CC(C)O1 (stereo not drawn) | 6.4* | -4 | -5 | -6 | 0 | 6 | 5.7*
CCCn1c(SCC(=O)N2CCN(CC)CC2)nc2c1c(=O)n(C)c(=O)n2C | 0 | 1 | -2 | 10 | 2 | -6 | /
COc1ccc(C2=CC(=O)CC(C)(C)C2)cc1OC | 4.8* | 2 | -11 | -5 | -6 | -3 | 2
Nc1ccc2nc(-c3ccc(N)c(Cl)c3)[nH]c2c1 | 5.5* | -5 | -1 | -2 | 7 | 8 | 5.5*
Cc1ccc(N=Cc2ccc(N(C)C)cc2)cc1 | 6.5* | 3 | -5 | 13 | 0 | -2 | 4
O=c1cc2[nH]c3ccccc3c(=O)n2nc1-c1ccccc1 | 4.9* | -2 | -6 | -16 | 0 | 4 | 1
O=C(Nc1ccc([N+](=O)[O-])cn1)c1ccc(Br)o1 | 5.6* | 0 | -3 | 13 | 0 | -8 | 4
